This is a sample that favours compounds with a hit; in the whole collection about 1.4% have one here.
Calpain2 inh = blocks pig calpain II enzyme activity | purified calpain II, fluorogenic peptide substrate, 30 min | 0.37% of 220,000 active | inhibition, % at 16 µM;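 active = inhibition above about 50%, limit read from the data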
hK5 inh = kallikrein 5 (human) inhibition; Q9Y337; recombinant hK5, fluorogenic AMC substrate cleavage; inhibition, % at 5 µM; 0.59% of 210,000 active; AID 873;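 active = inhibition of 40% or more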
Target sequence (Q9Y337 67-293 limits assumed): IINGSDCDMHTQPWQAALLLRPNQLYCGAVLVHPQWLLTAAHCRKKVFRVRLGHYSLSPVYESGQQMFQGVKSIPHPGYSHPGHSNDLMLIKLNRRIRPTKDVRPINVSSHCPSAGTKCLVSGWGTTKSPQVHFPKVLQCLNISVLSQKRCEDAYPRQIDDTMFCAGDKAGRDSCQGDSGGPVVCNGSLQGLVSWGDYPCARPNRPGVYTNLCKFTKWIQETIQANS
Furin inh = blocks human furin protease activity; P09958; purified furin, fluorogenic substrate cleavage; inhibition, % at 20 µM or 30 µM; 0.061% of 220,000 active; in the data active = inhibition above about 25%
FXIa inh = factor XIa (human) inhibition | inhibition, % at 5 µM | purified FXIa, Boc-Glu-Ala-Arg-AMC fluorogenic substrate | P03951 | 0.14% of 220,000 active;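 active = inhibition of at least 40%; inactive = inhibition below 40%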;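 also: fluorescence of freed AMC excited at 355 nm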
thrombin 1536 = thrombin (human) inhibition; inhibition, % at 5 µM; alpha-thrombin, Boc-VPR-AMC fluorogenic substrate cleavage; 0.26% of 220,000 active; P00734;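 active = inhibition at or above 40%; inactive = inhibition below 40%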
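System – human alpha-thrombin protein · Reagent – Boc-VPR-AMC substrate, 15 µM final · Compound – 5 µM single dose in 0.2% DMSO · Schedule – reaction at room temperature · Technique – AMC fluorescence at 355 nm excitation and 460 nm emission · Read-out basis – % inhibition relative to enzyme controls and enzyme-free blanks · Control set – no-compound enzyme wells and no-enzyme blanks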
FXIIa inh 1536 = blocks human coagulation factor XIIa protease activity | inhibition, % at 5 µM | P00748 | purified FXIIa, Boc-QGR-AMC fluorogenic substrate, 2 h | 0.3% of 220,000 active; in the data active = inhibition above about 40%
Each line names hits and unclear results; the compound was inactive in the other large screens.

CNC(=O)c1cc(Cl)c(OC)c(OC)c1	none
Cc1ccc(Cc2cnc(NC(=O)c3cccs3)s2)cc1	none
CN(C)C(/C=C/Nc1cccc(Br)c1)=C(C#N)C#N	none (no result: hK5 inh)
c1sc2[n+](c1C13CC4CC(CC(C4)C1)C3)CCS2	none
O=C(CC(=O)c1cccc([N+](=O)[O-])c1)Nc1ccccc1Cl	none
Cc1n[nH]c(C)c1CCN(C)Cc1cn(C)nc1-c1ccccc1F	none
COc1cc(C(=O)N[C@H](C(=O)NC2CCCCCC2)C(C)C)cc(OC)c1OC	hK5 inh 44
CCc1ccc[n+](-c2[nH]c(=O)sc2/C=N/N=C(\N)[O-])c1	FXIa inh 42
CC(=O)Nc1ccc(S(=O)(=O)Nc2cccc3[nH]ncc23)cc1	Calpain2 inh 51
COc1ccc([N+](=O)[O-])cc1NCc1ccco1	FXIa inh 81
COc1nc(NCCN2CCOCC2)nc(Nc2ccccc2)n1	hK5 inh 69
CCCCCCCCNC(=O)/C(C#N)=C/c1ccccc1[N+](=O)[O-]	none
O=C(CSC1CCCCC1)Nc1nccs1	hK5 inh 54.3, thrombin 1536 104.4
Cc1cccc(Nc2ncccc2C(=O)NCc2cccs2)c1C	Calpain2 inh 54
O=S(=O)(CCNCc1cccs1)c1ccc(Cl)cc1	hK5 inh 50
CCCCc1[nH]c(=O)c(C#N)c2c1CCCC2	FXIIa inh 1536 49.4
CCOc1cc(S(=O)(=O)N2CCCCC2)ccc1Cl	hK5 inh 60, thrombin 1536 104
Cc1cccc(N2N=C(C(=O)N3CC(=O)Nc4ccccc43)CCC2=O)c1	FXIIa inh 1536 44
O=C(Nc1cnn(Cc2ccc(Cl)cc2)c1)c1ccc([N+](=O)[O-])cc1	none
N#Cc1ccsc1NC(=O)CN(Cc1ccccc1)Cc1ccccc1	FXIa inh 43.2
Nc1nc2ccccc2n1C(=O)c1ccco1	hK5 inh 41, thrombin 1536 44
Cc1ccc(S(=O)(=O)NC(CC(=O)NCc2ccco2)c2ccco2)cc1 (centres undefined)	none
Cn1c(-c2ccccc2)c(C=O)c2ccccc21	none
COc1ccc2[nH]cc(C(=O)CN3CCC(C)CC3)c2c1	none
COc1cc(OC)cc(C(=O)N2CCN(Cc3ccccc3C(F)(F)F)CC2)c1	FXIIa inh 1536 40
CCOc1ccc(C(=O)NC(=S)N(Cc2ccccc2)Cc2ccccc2)cc1	none
CC1=CC(=NOC(=O)c2cccc([N+](=O)[O-])c2)C=C(C)C1=O	none
NC(=O)C(=O)N/N=C/c1c[nH]c2ccc(Br)cc12	none
Cc1cccc(N2CCc3c2nc2ccc(Br)cc2c3N)c1	none
CCOC(=O)N1CCc2c(sc3c2c(=O)n(Cc2ccccc2)c(=O)n3CC(=O)NCCOC)C1	Calpain2 inh 58
COC(=O)c1sccc1NC(=O)/C=C/c1ccc(Cl)cc1Cl	none
CCOC(=O)c1c(NC(=O)CSc2nnc(-c3cccnc3)o2)sc(C(C)=O)c1C	hK5 inh 48.4
CC(C)c1ccc(N(CC(=O)N/N=C/c2ccc(OC3CSC3)cc2)S(=O)(=O)c2ccccc2)cc1	thrombin 1536 59
CCOC(=O)C1CCCc2c1[nH]c1c(C(=O)O)cccc21 (centres undefined)	none
CC1(C)C(=O)OC(c2c(F)c(F)c(F)c(F)c2F)C2(CCCCC2)C1=O (centres undefined)	Calpain2 inh 57
CC(CC(=O)O)CC(=O)Nc1cc(C(F)(F)F)cc(C(F)(F)F)c1 (centres undefined)	hK5 inh 50
NNC(=O)c1oc2nc(-c3ccco3)cc(-c3ccco3)c2c1N	Furin inh 25.0
O=C(c1ccc(Cl)cc1)C1C2C(=O)N(c3ccccc3)C(=O)C2C2CCCN21 (centres undefined)	none
COc1ccc(NC(=S)NCCCc2ccccc2)cc1	none
CN1CCN(C(=O)c2ccc(C(F)(F)F)cc2)CC1	hK5 inh 46
COc1ccc(N(C(=O)c2ccco2)S(=O)(=O)c2ccccc2)cc1	thrombin 1536 58
CC(=O)Nc1ccc(S(=O)(=O)NCc2cn3c(C)csc3n2)cc1	none
Cc1sc(NC(=O)CN2CCOCC2)nc1-c1ccc2c(c1)CCN2S(=O)(=O)c1ccccc1	none
COc1ccc(N2CC(C(=O)Nc3ccc(S(=O)(=O)Nc4nc(C)cc(C)n4)cc3)CC2=O)cc1 (centres undefined)	none
O=c1c2ccccc2nnn1CSc1nc2cc(Cl)ccc2c(=O)n1Cc1ccco1	none (no result: Calpain2 inh, hK5 inh, FXIa inh, thrombin 1536, FXIIa inh 1536)
CN(CC(=O)NCc1ccccn1)S(=O)(=O)c1ccc(Cl)cc1	none
Cc1ccc(-n2nnnc2-c2ccccc2)cc1	none
CC(NC(=O)c1ccccc1)c1ccc(F)cc1 (centres undefined)	Calpain2 inh 62.2
S=C(c1ccc(N2CCCC2)cc1)N1CCCCC1	Calpain2 inh 64
O=[N+]([O-])c1ccc(NCCCNS(=O)(=O)c2ccc(Cl)cc2)c(Cl)c1	Calpain2 inh 71
COC(=O)/C(=C/Nc1ccc(O)cc1)[N+](=O)[O-]	none
CC(NS(=O)(=O)c1ccccc1)C1COc2ccccc2O1 (centres undefined)	none
O=C(c1cccc(N2C(=O)C3CC=CCC3C2=O)c1)N1CCCc2ccccc21 (centres undefined)	none
COc1ccc(Cn2nnnc2C(c2cc(OC)ccc2OC)N2CCC(C(N)=O)CC2)cc1 (centres undefined)	hK5 inh 70
CC(=O)Nc1ccc(NC(=O)Cc2ccc(F)cc2)cc1	none
COCc1nc2ccccc2n1Cc1ccccc1	none
O=C1c2ccccc2C(=O)N1/N=C/c1ccc(O)c(O)c1O	hK5 inh 45
O=C(O)/C=C\C(=O)Nc1ccc(OC(F)F)cc1	none (no result: thrombin 1536)
Nn1c(Cc2cccc3ccccc23)nnc1SCCOc1ccc(F)cc1	FXIIa inh 1536 41
CC1CN(Cc2c(O)ccc3c2oc(=O)c2ccccc23)CC(C)O1 (centres undefined)	Calpain2 inh 80
O=[N+]([O-])c1cc(C(F)(F)F)ccc1NCCc1c[nH]c2ccccc12	Calpain2 inh 50
Cc1c(NC(=O)OC(C)C)sc(=S)n1C	none
CC(=O)N1CCC(N(CCN2CCOCC2)C(=S)Nc2cc(C)ccc2C)CC1	hK5 inh 51
O=C(Cn1cc2c(n1)CCCC2)NCc1ccccn1	hK5 inh 45
Cc1cc(C)c(C)c(S(=O)(=O)ON2C(=O)c3ccccc3C2=O)c1C	FXIa inh 72, FXIIa inh 1536 53
COC(C[C@H](O)C[C@@H](O)[C@H](C)OCc1ccccc1)OC	FXIIa inh 1536 46.3
Clc1ccc(-c2cc(-c3nnc4n3CCCCC4)c3ccccc3n2)cc1	none
COC(=O)c1ccccc1NC(=O)CC(NCc1ccccc1)C(=O)O (centres undefined)	none (no result: Calpain2 inh, hK5 inh, FXIa inh, thrombin 1536, FXIIa inh 1536)
CCOC(=O)N1CCN(c2c(NCCCN(CC)Cc3ccccc3)c(=O)c2=O)CC1	none
COc1cccc(-c2cnc(NCc3cc(Cl)ccc3O)n2C)c1	Calpain2 inh 55.5

Source: PubChem BioAssay (several laboratories)
